NPY2 pot ag = NPY-Y2 potentiators or agonists, primary screen, cell-based. AID 1359, 2008. activation, % at 3.6 µM. Neuropeptide Y receptor type 2 (Homo sapiens), P49146. actives 0.45% (n = 220,000). cells expressing NPY-Y2, potentiator/agonist read-out; in the data active = activation above about 27%;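 note: cells stimulated with NPY near EC25 plus isoproterenol at EC100; 0% = vehicle plus submaximal agonist and 100% = vehicle plus saturating agonist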
Target sequence (P49146 whole entry, looked up): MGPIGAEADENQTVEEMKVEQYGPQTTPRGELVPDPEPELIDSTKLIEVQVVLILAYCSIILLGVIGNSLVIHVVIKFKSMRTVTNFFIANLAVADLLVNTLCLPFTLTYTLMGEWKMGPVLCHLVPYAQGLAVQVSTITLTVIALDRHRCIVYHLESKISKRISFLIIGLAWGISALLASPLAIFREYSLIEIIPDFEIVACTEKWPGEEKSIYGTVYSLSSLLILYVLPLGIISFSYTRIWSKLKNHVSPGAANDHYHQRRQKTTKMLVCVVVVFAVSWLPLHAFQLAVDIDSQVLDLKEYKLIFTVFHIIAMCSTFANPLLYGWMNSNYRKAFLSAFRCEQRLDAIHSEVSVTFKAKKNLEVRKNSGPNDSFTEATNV
NPY-Y2 antag = NPY-Y2 receptor antagonists, primary screen, cell-based. Neuropeptide Y receptor type 2 (Homo sapiens), P49146. actives 0.99% (n = 140,000). inhibition, % at 2.7 µM. NPY-Y2 expressing cells, antagonist mode;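 note: 0% = vehicle with agonist challenge and 100% = reference antagonist with challenge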
NPY Y1 blocker = NPY-Y1 receptor antagonists, primary screen, cell-based | actives 1% (n = 200,000) | inhibition, % at 3.6 µM | HEK293-CNG Y1 cells, membrane potential fluorescence; NPY at EC95, then isoproterenol;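 active = inhibition above the campaign mean inhibition of all tested compounds plus 3 SD, cut at about 20% in these data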;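 note: 0% = DMSO wells given NPY plus isoproterenol and 100% = isoproterenol alone without NPY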
Target sequence (P25929 whole entry, looked up): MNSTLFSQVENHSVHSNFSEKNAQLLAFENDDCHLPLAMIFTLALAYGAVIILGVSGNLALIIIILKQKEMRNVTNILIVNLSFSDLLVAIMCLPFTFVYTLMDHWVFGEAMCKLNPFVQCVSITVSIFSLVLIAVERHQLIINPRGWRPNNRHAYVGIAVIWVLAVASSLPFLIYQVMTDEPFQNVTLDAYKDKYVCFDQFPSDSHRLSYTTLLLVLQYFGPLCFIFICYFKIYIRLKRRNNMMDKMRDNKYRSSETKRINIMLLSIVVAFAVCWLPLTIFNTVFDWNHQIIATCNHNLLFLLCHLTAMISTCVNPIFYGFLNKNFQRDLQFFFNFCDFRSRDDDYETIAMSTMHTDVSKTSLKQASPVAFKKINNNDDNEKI
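material = HEK293 cells with Y1 receptor plus CNG channel | also added = NPY 25 nM then isoproterenol 1 µM plus Ro 20-1724 25 µM | schedule = dye 3 h, compound 60 min room temperature, stimulation 45 min | measured by = membrane potential fluorescence | benchmarks = high control isoproterenol alone, low control NPY with isoproterenol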
NPY1 pot ag = NPY-Y1 receptor potentiators or agonists, primary screen, cell-based; NPY-Y1 expressing cells, potentiator/agonist activation; Neuropeptide Y receptor type 1 (Homo sapiens), P25929; actives 0.37% (n = 220,000); activation, % at 3.6 µM; AID 1304, 2008; in the data active = activation above about 33%, passing the limit was not always enough;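 note: cells stimulated with NPY at EC10 then isoproterenol at EC100; 0% = low agonist plus stimulus and 100% = saturating agonist plus stimulus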
NPY-Y1 ant conf = NPY-Y1 receptor antagonists, retest of hits, confirmation, HEK293-CNG cells, membrane potential fluorescence, triplicate | shares compounds with NPY Y1 blocker | cAMP; NPY challenge against isoproterenol-raised cAMP | inhibition, % at 3.6 µM | actives 21% (n = 1,200); in the data active = inhibition above about 20%;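 note: 0% = vehicle with agonist plus stimulus and 100% = stimulus alone without agonist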
NPY-Y2 antag ct = NPY-Y2 receptor antagonists, selectivity check, confirmation, counter-screen for NPY-Y1 antagonist project, HEK293-CNG cells, membrane potential fluorescence, triplicate; inhibition, % at 3.6 µM; actives 28% (n = 1,200); antagonism; cells given NPY, then isoproterenol; shares compounds with NPY Y1 blocker;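 note: 0% = DMSO with agonist challenge and 100% = reference antagonist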
An asterisk follows results filed as active; x = no result given. Compounds with a hit are over-represented: about 1.8% of the library has one in this group of screens. Cut-off read from the data, not from the text of the source, unless noted: active = inhibition above about 17%; inactive = the rest.

SMILES | NPY2 pot ag | NPY-Y2 antag | NPY Y1 blocker | NPY1 pot ag | NPY-Y1 ant conf | NPY-Y2 antag ct
Cn1ccnc1C1CCCCN1Cc1nc(-c2ccc(Cl)cc2)no1 (centres undefined) | -25.6 | x | 42.6* | -15.0 | 13.4 | 9.4
CCC(C)(C)n1nnnc1C(c1ccc(OC)c(OC)c1)N1CCN(c2ccccc2)CC1 (centres undefined) | -10.2 | 14.3 | 18.4 | 2.9 | x | x
CN1CCc2nc3sc(C(=O)C45CC6CC(CC(C6)C4)C5)c(N)c3cc2C1 | 22.1 | -0.6 | 3.2 | 15.1 | x | x
O=Cc1cc2ccccc2nc1SCc1ccc(Cl)cc1 | -12.7 | 2.2 | 25.9* | 8.6 | -4.8 | 7.0
COc1cc(S(=O)(=O)N2CCN(C(=O)c3ccccc3)CC2)c(OC)cc1Br | -22.9 | x | -0.1 | 13.1 | x | x
COc1ccccc1CN(Cc1cc2cc(C)ccc2[nH]c1=O)Cc1nnnn1Cc1ccco1 | -8.8 | 15.1 | 33.2* | -18.1 | 20.6* | 9.9
COc1cc(/C=C/C(=O)O)cc(S(=O)(=O)Nc2ccccc2Oc2ccccc2)c1OC | 9.7 | x | x | 16.3 | x | x
CCOC(=O)c1ccc(N2C(=O)c3n[nH]c(C)c3C2c2cccnc2)cc1 (centres undefined) | 14.7 | 2.9 | -5.7 | 4.0 | x | x
O=C(NN=C1c2ccccc2-c2ccccc21)c1cccc(Br)c1 | -2.6 | 1.4 | -1.0 | -4.9 | x | x
COc1ccc(C2Nc3ccccc3C(=O)N2c2ccccc2)cc1COc1ccccn1 (centres undefined) | -7.1 | 4.4 | 22.0* | 7.5 | 9.7 | 7.2
CN1C(=O)C(CCC(=O)O)NC1=S (centres undefined) | -7.1 | x | x | 11.7 | x | x
COc1cccc(NC(=O)COC(=O)c2c3c(nc4ccccc24)CCC(C)C3)c1 (centres undefined) | 11.9 | 15.8 | 31.0* | -3.0 | 2.9 | 4.3
COc1ccc2cc3cc(C(=O)NCCN4CCN(c5ccccc5F)CC4)oc3nc2c1 | -15.1 | 4.6 | 5.4 | -4.4 | x | x
Cc1ccc(S(=O)(=O)N2CCC(NC(=O)c3ccccc3)CC2)cc1 | -8.3 | x | -0.2 | -2.0 | x | x
CCOC(=O)CN1N=C(c2ccc(Cl)s2)CSC1=O | 2.4 | 2.4 | 4.6 | 8.9 | x | x
O=C(COC(=O)CSc1ccc2ccccc2c1Br)NC1CC1 | -30.9 | x | 25.1* | -38.4 | 14.6 | 11.8
c1ccc2c(c1)CC/C2=N/Nc1nc2ccccc2[nH]1 | -11.0 | x | 26.4* | -36.9 | 20.4* | 20.8*
CCCCOC(=O)c1cc(=O)[nH]c2ccc(C)cc12 | 2.7 | x | 22.0* | -5.1 | 10.3 | 7.5
Cc1nn(Cc2ccccc2Cl)c(C)c1C(=O)NC1=NCCS1 | -4.7 | 0.5 | 5.9 | -2.6 | x | x
CC(C)c1ccc(-n2c(-c3ccccc3)c[n+]3c2CCc2ccccc2-3)cc1 | -21.3 | x | 115.5* | -75.2 | 112.0* | 76.7*
CCN(CC)CC(=O)c1ccc(-c2ccccc2)cc1 | -28.3 | 6.3 | 11.6 | -33.2 | x | x
O=C1C(NS(=O)(=O)c2cccs2)=C(N2CCOCC2)C(=O)c2ccccc21 | -8.8 | x | x | 3.5 | x | x
CCCC(c1nnnn1Cc1ccco1)N1CCN(c2ccccc2)CC1 (centres undefined) | -13.3 | x | 4.1 | 6.0 | x | x
O=C(c1ccco1)N1CCN(C(c2ccc(Cl)cc2)c2nnnn2Cc2ccccc2)CC1 (centres undefined) | 4.1 | 0.1 | 21.1* | -21.7 | 0.0 | 1.2
OC(COc1c(F)cc(Br)cc1F)CN1CCN(c2ccc(F)cc2)CC1 (centres undefined) | 1.9 | 7.5 | 20.3* | -23.4 | 4.0 | 9.0
SMILES | NPY2 pot ag | NPY-Y2 antag | NPY Y1 blocker | NPY1 pot ag | NPY-Y1 ant conf | NPY-Y2 antag ct
O=C(OCC(=O)N1N=C(c2ccc(Cl)cc2)CC1c1ccco1)c1ccccc1O (centres undefined) | -7.1 | 10.7 | 21.9* | -2.9 | 5.9 | 9.0
Clc1ccc(-c2nn3c(C4COc5ccccc5O4)nnc3s2)cc1 (centres undefined) | 2.3 | 11.0 | 24.9* | -11.7 | 14.6 | 12.6
CC12CC3CC(C)(C1)CC(CN1CCOCC1)(C3)C2 | -3.9 | 6.9 | -5.7 | 11.2 | x | x
C/C(=N\N(Cc1ccccc1)c1ccccc1)c1ccncc1 | 8.5 | x | 0.9 | -4.4 | x | x
Cc1cc2cc(C)c(NCCNC(=O)c3cccs3)nc2cc1C | -49.3 | x | 56.4* | -75.3 | 43.0* | 65.4*
Cc1ccc(Cn2ncc3c(N4CCN(Cc5ccc(Cl)cc5)CC4)ncnc32)cc1 | 1.3 | 8.3 | 1.1 | 1.4 | x | x
CN(C)c1ccc(-c2nn3c(-c4ccc(Cl)cc4)nnc3s2)cc1 | 2.2 | 3.8 | 4.6 | 3.5 | x | x
O=C(NC1CCCCC1)C(c1ccc(O)cc1)N(CC1CCCO1)C(=O)C1COc2ccccc2O1 (centres undefined) | -8.4 | 8.5 | 14.5 | -20.8 | x | x
CCCCCc1ccc(OCCOCCn2c[n+](C)c3ccccc32)c(CCCCC)c1 | -4.3 | x | 35.2* | -37.9 | 42.2* | 22.9*
COc1ccc(OCC(O)CNC(=O)Nc2ccc(F)cc2)cc1 (centres undefined) | -4.9 | x | x | 11.3 | x | x
Cc1c(C(=O)C(=O)N2CC=C(c3ccccc3)CC2)c2ccccc2n1C | -0.4 | 1.9 | -1.0 | -9.5 | x | x
Cc1ccoc1C(=O)N1CCCCC1C(=O)O (centres undefined) | -10.3 | x | 5.6 | -5.9 | x | x
Cc1ccc(C(=O)NC(=S)Nc2ccc(Oc3ccc(Cl)cc3)cc2)cc1 | 2.6 | 1.4 | 1.5 | -10.2 | x | x
CC(C)CC1(C)NC(=O)N(CC(=O)Nc2cccc(S(=O)(=O)N(C)c3ccccc3)c2)C1=O (centres undefined) | -20.1 | x | 50.7* | -51.9 | 45.9* | 50.5*
COC(=O)c1ccc(COC(=O)CNC(=O)c2ccc(-c3ccccc3)cc2)cc1 | -6.7 | 4.4 | 20.8* | -6.8 | -1.6 | 2.5
Cc1nc(-c2ccccc2)sc1C(N)=O | -10.2 | 0.9 | 5.1 | -16.8 | x | x
CCOc1ccccc1NC(=O)C(NCC1(N2CCCCC2)CCCCC1)c1ccccc1 (centres undefined) | -12.8 | x | 33.8* | -27.1 | 30.9* | 29.9*
O=C(C[n+]1cc(-c2ccccc2)n2c1CCCCC2)c1ccc(Cl)cc1 | -12.3 | 16.2 | 36.8* | -55.6 | 25.2* | 21.8*
CCC(Oc1ccc(C)c(C)c1)C(=O)O (centres undefined) | -3.2 | 5.8 | 23.2* | -6.1 | 5.5 | 5.9
Cc1cc2cc(CCNC(=O)C3c4ccccc4Oc4ccccc43)c(=O)[nH]c2cc1C | -2.2 | 1.3 | 3.0 | -18.5 | x | x
CCCCCCn1c2c(c(=N)c3c1CCC3)CCC2 | 3.9 | 3.2 | 23.7* | -71.5 | 29.2* | 16.7
CC(C)n1cc(NC(=O)c2cc(-c3ccccc3)on2)cn1 | -26.9 | 9.0 | 23.6* | -32.6 | 4.6 | 13.6
CC(=O)N(CCC(Cc1ccccc1)c1ccc2c(c1)OCO2)Cc1ccccc1F (centres undefined) | -5.2 | 16.6 | 20.9* | -16.4 | 18.1 | 11.2

High-throughput results from PubChem BioAssay.
